Tested on: not listed separately
Assay: Inhibition of bacterial NDM-1 (unknown origin) expressed in Escherichia coli EXPRESS BL21(DE3) assessed as inhibition constant by measuring rate of substrate hydrolysis by UV-visible spectrophotometry
Design: species or system Bacteria
Conditions: not given
Outline: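 Reporter-substrate assay with purified MBL (1–70 nM final) in 50 mM HEPES pH 7.5 at 30 °C. […] Inhibitor 0.5–1000 μM final. Ki derived from the v0/vi vs [I] slope assuming competitive inhibition, or from a Dixon plot. Ki given when inhibition >70%, otherwise % inhibition at 100 μM. Triplicate.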

SMILES	Ki [nM]
Cc1[nH]cnc1CN(Cc1c[nH]cn1)[C@@H](CCCn1c(-c2ccccc2)n[nH]c1=S)C(=O)O	38
O=C(O)[C@H](CCCn1c(-c2ccc3ccccc3c2)n[nH]c1=S)N(Cc1c[nH]cn1)Cc1c[nH]cn1	30
O=C(O)[C@H](CCCn1c(-c2ccccc2)n[nH]c1=S)N(Cc1c[nH]cn1)Cc1c[nH]cn1	30
O=C(O)[C@H](CCn1c(-c2ccccc2)n[nH]c1=S)N(Cc1c[nH]cn1)Cc1c[nH]cn1	40
O=C(O)[C@H](CCCn1c(-c2ccccc2)n[nH]c1=S)N(Cc1ccccn1)Cc1ccccn1	570

Tested on: Klebsiella pneumoniae
Assay: Antimicrobial activity against blaVIM-1-producing multidrug-resistant Klebsiella pneumoniae K47-25 clinical isolate assessed as meropenem MIC at 32 ug/ml by broth microdilution method (reference value: […] ug/ml)
Format: functional
Conditions: dose 32 µg/ml
Outline: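 Inoculum was 5×10^4 CFU/well. Each inhibitor was present at a fixed 32 μg/mL, and MICs were also taken without inhibitor.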

SMILES	MIC [µg/mL]
Cc1[nH]cnc1CN(Cc1c[nH]cn1)[C@@H](CCCn1c(-c2ccccc2)n[nH]c1=S)C(=O)O	0.06
O=C(O)[C@H](CCCn1c(-c2ccc3ccccc3c2)n[nH]c1=S)N(Cc1c[nH]cn1)Cc1c[nH]cn1	0.03
O=C(O)[C@H](CCCn1c(-c2ccccc2)n[nH]c1=S)N(Cc1c[nH]cn1)Cc1c[nH]cn1	0.03
O=C(O)[C@H](CCn1c(-c2ccccc2)n[nH]c1=S)N(Cc1c[nH]cn1)Cc1c[nH]cn1	0.06
O=C(O)[C@H](CCCn1c(-c2ccccc2)n[nH]c1=S)N(Cc1ccccn1)Cc1ccccn1	0.06

Tested on: not listed separately
Assay: Cytotoxicity against human HeLa cells assessed as LDH release incubated for 24 hrs by membrane integrity assay
Format: toxicity, cell-based
Conditions: not given
Outline: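 HeLa cells (20,000/well) exposed to compound up to 250 μM for 24 h at 37 °C, 5% CO2 in DMEM with 10% FBS, 4.5 mg/mL glucose and 2 mM L-glutamine. LDH release expressed as % of Triton X-100 maximum lysis; IC50 is the concentration giving 50% cytotoxicity.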

SMILES	CC50 at 24 h [µM]
Cc1[nH]cnc1CN(Cc1c[nH]cn1)[C@@H](CCCn1c(-c2ccccc2)n[nH]c1=S)C(=O)O	105
O=C(O)[C@H](CCCn1c(-c2ccccc2)n[nH]c1=S)N(Cc1c[nH]cn1)Cc1c[nH]cn1	> 250
O=C(O)[C@H](CCn1c(-c2ccccc2)n[nH]c1=S)N(Cc1c[nH]cn1)Cc1c[nH]cn1	> 250

Tested on: not listed separately
Assay: Solubility in PBS pH 7.4 after 24 hrs by LC-MS/MS analysis
Format: physicochemical
Conditions: not given
Outline: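 Solubility in 10 mM PBS, pH 7.4.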

SMILES	solubility at 24 h [µM]
Cc1[nH]cnc1CN(Cc1c[nH]cn1)[C@@H](CCCn1c(-c2ccccc2)n[nH]c1=S)C(=O)O	≥ 200
O=C(O)[C@H](CCCn1c(-c2ccc3ccccc3c2)n[nH]c1=S)N(Cc1c[nH]cn1)Cc1c[nH]cn1	≥ 200
O=C(O)[C@H](CCCn1c(-c2ccccc2)n[nH]c1=S)N(Cc1c[nH]cn1)Cc1c[nH]cn1	≥ 200
O=C(O)[C@H](CCn1c(-c2ccccc2)n[nH]c1=S)N(Cc1c[nH]cn1)Cc1c[nH]cn1	≥ 200
O=C(O)[C@H](CCCn1c(-c2ccccc2)n[nH]c1=S)N(Cc1ccccn1)Cc1ccccn1	≥ 200

Tested on: not listed separately
Assay: n-Octanol/PBS partition coefficient, logD of the compound at pH 7.4 after 2 hrs by LC-MS/MS analysis
Format: physicochemical
Conditions: not given
Outline: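 LogD from partitioning between 10 mM PBS pH 7.4 and n-octanol (1:1).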

SMILES	logD at 2 h
Cc1[nH]cnc1CN(Cc1c[nH]cn1)[C@@H](CCCn1c(-c2ccccc2)n[nH]c1=S)C(=O)O	-1.93
O=C(O)[C@H](CCCn1c(-c2ccc3ccccc3c2)n[nH]c1=S)N(Cc1c[nH]cn1)Cc1c[nH]cn1	-0.823
O=C(O)[C@H](CCCn1c(-c2ccccc2)n[nH]c1=S)N(Cc1c[nH]cn1)Cc1c[nH]cn1	-2.12
O=C(O)[C@H](CCn1c(-c2ccccc2)n[nH]c1=S)N(Cc1c[nH]cn1)Cc1c[nH]cn1	-2.2
O=C(O)[C@H](CCCn1c(-c2ccccc2)n[nH]c1=S)N(Cc1ccccn1)Cc1ccccn1	0.243

Tested on: not listed separately
Assay: Stability in mouse plasma assessed as half life at 37 degC
Format: ADME, cell-free
Conditions: not given

SMILES	half-life [min]
Cc1[nH]cnc1CN(Cc1c[nH]cn1)[C@@H](CCCn1c(-c2ccccc2)n[nH]c1=S)C(=O)O	> 360
O=C(O)[C@H](CCCn1c(-c2ccc3ccccc3c2)n[nH]c1=S)N(Cc1c[nH]cn1)Cc1c[nH]cn1	> 360
O=C(O)[C@H](CCCn1c(-c2ccccc2)n[nH]c1=S)N(Cc1c[nH]cn1)Cc1c[nH]cn1	> 360
O=C(O)[C@H](CCn1c(-c2ccccc2)n[nH]c1=S)N(Cc1c[nH]cn1)Cc1c[nH]cn1	> 360
O=C(O)[C@H](CCCn1c(-c2ccccc2)n[nH]c1=S)N(Cc1ccccn1)Cc1ccccn1	> 360

Tested on: not listed separately
Assay: Metabolic stability in CD-1 mouse microsomes assessed as compound remaining after 40 mins LC-MS/MS analysis
Format: ADME, Microsome
Conditions: read-out: Activity
Outline: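 Mouse liver microsomes, mixed gender, at 37 °C for 40 min; propranolol control. Reports t1/2, intrinsic clearance and % intact compound remaining at 40 min.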

SMILES	remaining at 40 min [%]
Cc1[nH]cnc1CN(Cc1c[nH]cn1)[C@@H](CCCn1c(-c2ccccc2)n[nH]c1=S)C(=O)O	98.1
O=C(O)[C@H](CCn1c(-c2ccccc2)n[nH]c1=S)N(Cc1c[nH]cn1)Cc1c[nH]cn1	91.2
O=C(O)[C@H](CCCn1c(-c2ccccc2)n[nH]c1=S)N(Cc1ccccn1)Cc1ccccn1	80.5

Target: T1, Aminopeptidase N (Sus scrofa, UniProt P15145)
T1 sequence (P15145 whole entry): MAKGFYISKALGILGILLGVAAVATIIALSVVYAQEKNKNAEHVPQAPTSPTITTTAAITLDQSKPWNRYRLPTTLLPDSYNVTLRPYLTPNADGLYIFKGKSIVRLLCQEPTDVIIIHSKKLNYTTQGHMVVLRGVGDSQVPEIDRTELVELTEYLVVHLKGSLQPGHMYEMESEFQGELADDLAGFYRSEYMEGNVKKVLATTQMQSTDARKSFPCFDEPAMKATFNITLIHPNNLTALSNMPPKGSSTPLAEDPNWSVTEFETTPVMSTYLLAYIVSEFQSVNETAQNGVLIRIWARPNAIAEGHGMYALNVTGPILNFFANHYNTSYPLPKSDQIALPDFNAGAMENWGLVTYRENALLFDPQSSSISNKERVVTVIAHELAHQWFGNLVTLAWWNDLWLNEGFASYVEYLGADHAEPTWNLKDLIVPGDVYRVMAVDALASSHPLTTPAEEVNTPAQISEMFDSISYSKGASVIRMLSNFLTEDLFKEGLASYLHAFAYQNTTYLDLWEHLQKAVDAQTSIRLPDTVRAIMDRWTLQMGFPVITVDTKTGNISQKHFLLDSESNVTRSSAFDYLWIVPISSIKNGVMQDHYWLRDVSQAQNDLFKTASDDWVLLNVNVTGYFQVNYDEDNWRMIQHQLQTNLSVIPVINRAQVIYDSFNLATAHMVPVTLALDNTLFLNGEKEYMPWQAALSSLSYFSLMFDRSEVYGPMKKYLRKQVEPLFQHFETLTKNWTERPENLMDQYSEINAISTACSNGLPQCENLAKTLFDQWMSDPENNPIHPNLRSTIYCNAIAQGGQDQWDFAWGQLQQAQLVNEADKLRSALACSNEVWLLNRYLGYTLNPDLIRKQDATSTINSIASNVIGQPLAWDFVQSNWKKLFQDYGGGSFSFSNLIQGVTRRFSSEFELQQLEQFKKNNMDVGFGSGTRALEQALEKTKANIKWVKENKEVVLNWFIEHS
Assay: Inhibition of porcine APN using fluorogenic substrate H-Leu-AMC measured for 1 hr
Conditions: not given

SMILES	IC50 [µM]
O=C(O)[C@H](CCCn1c(-c2ccc3ccccc3c2)n[nH]c1=S)N(Cc1c[nH]cn1)Cc1c[nH]cn1	16
O=C(O)[C@H](CCCn1c(-c2ccccc2)n[nH]c1=S)N(Cc1c[nH]cn1)Cc1c[nH]cn1	30
O=C(O)[C@H](CCn1c(-c2ccccc2)n[nH]c1=S)N(Cc1c[nH]cn1)Cc1c[nH]cn1	27

Reference: ChEMBL document CHEMBL5236609, “Optimization of 1,2,4-Triazole-3-thiones toward Broad-Spectrum Metallo-β-lactamase Inhibitors Showing Potent Synergistic Activity on VIM- and NDM-1-Producing Clinical Isolates” (J Med Chem, 2022)
